From paper PMC9080015 (RSC Advances, 2018)
pIC50: −log10 of the molar value.

Columns and labels:
CYP1A1 [1] = conditions: read-out: IC50 CYP1A1; cited from earlier work
CYP1A1 [2] = biological target: T1, CYP1A1 (Homo sapiens, UniProt P04798); assay: EROD assay, recombinant human CYP1A1 inhibition; assay type: biochemical
T1 sequence (P04798 1-512): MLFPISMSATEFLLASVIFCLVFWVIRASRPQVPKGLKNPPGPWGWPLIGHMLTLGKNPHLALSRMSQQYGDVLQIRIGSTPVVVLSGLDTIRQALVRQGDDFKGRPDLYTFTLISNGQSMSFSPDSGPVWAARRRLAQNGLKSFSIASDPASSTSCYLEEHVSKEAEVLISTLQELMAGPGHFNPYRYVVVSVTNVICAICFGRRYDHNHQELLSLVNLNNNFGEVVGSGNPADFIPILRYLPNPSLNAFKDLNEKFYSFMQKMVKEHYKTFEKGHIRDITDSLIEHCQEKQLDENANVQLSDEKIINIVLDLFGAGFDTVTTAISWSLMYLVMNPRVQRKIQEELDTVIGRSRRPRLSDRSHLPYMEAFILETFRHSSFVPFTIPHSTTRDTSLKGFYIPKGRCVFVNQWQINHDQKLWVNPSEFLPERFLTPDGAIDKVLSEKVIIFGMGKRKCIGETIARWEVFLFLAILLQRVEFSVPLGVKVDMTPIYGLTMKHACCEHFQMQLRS
Summary of the method: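 Supersomes with P450 reductase. Test compound is taken from 10 mM DMSO stock into Tris–HCl pH 7.4 (final DMSO <1% v/v), at several concentrations. Methanol stop. Resorufin fluorescence read at ex 544/em 590 nm. IC50 from nonlinear regression, log(inhibitor) vs normalized response, variable slope.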

CYP1A2 = conditions: read-out: IC50 CYP1A2; recombinant human enzyme; cited from earlier work
recombinant human CYP1B1 = biological target: T2, recombinant human CYP1B1 (Homo sapiens, UniProt Q16678); assay: EROD assay, recombinant human CYP1B1 inhibition; assay type: biochemical; conditions: selectivity for CYP1B1 over CYP1A1
T2 sequence (Q16678 1-543): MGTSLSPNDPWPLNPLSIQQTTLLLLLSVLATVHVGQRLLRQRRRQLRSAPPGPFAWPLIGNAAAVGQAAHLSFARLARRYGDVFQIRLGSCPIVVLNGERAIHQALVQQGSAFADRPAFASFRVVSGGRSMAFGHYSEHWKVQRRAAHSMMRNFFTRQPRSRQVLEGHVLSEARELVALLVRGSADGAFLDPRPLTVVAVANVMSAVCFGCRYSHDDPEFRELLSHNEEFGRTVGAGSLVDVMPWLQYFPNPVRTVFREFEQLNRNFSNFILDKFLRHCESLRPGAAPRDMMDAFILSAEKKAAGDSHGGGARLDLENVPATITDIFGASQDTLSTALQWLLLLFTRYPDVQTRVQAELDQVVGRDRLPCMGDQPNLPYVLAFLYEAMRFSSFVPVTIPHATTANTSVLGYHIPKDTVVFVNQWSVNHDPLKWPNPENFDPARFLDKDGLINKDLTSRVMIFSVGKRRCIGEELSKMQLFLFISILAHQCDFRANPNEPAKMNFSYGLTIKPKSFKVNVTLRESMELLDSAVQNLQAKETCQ

MCF-7/1B1 cells = assay type: cell-based, human
Summary of the method: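 MCF-7/1B1 cells were made by incubating parental MCF-7 with 10 nM TCDD for five days, then seeded at about 3000 cells/well in RPMI 1640/10% FBS for 24 h. Screen: 20 μM docetaxel alone or with 10 μM test compound. […] MTT read at 490 nm. Non-linear regression fit; mean ± SD of three independent measurements; Student's t test.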

parental MCF-7 cells = assay: MTT anti-proliferation assay in parental MCF-7 cells; assay type: cell-based; conditions: Homo sapiens, MCF7, read-out: IC50 of docetaxel in parental MCF-7 cells
Summary of the method: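 Parental MCF-7 cells were grown in RPMI 1640 with 10% FBS at 37 °C and 5% CO2. About 3000 cells/well were seeded and left 24 h, then exposed to six docetaxel concentrations. MTT read-out was absorbance at 490 nm. IC50 came from non-linear regression (log inhibitor vs normalized response, variable slope).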

## O=c1cc(-c2ccccc2)oc2c1ccc1ccccc12 [ANF, α-Naphthoflavone]
CYP1A1 [1]
  pIC50: 7.22
CYP1A1 [2]
  pIC50: 7.20
CYP1A2
  pIC50: […]

## COc1cc2c(=O)cc(-c3cccc(Br)c3)[nH]c2c2c(OC)cccc12 [Compound 5e, 2-(3-Bromophenyl)-6,10-dimethoxybenzo[h]quinolin-4(1H)-one]
Recombinant human CYP1B1
  IC50 ratio 1A1/1B1: 5.5
MCF-7/1B1 cells; MCF-7/1B1 cells, varying concentrations, no docetaxel
  antiproliferative activity of the compound alone: a significant antiproliferative activity was not observed

## CC(=O)O[C@@]12CO[C@@H]1C[C@H](O)[C@@]1(C)C(=O)[C@H](O)C3=C(C)[C@@H](OC(=O)[C@H](O)[C@@H](NC(=O)OC(C)(C)C)c4ccccc4)C[C@@](O)([C@@H](OC(=O)c4ccccc4)[C@H]21)C3(C)C [docetaxel, reference compound]
Parental MCF-7 cells
  pIC50: 4.53
MCF-7/1B1 cells
  fold resistance of MCF-7/1B1 cells to docetaxel versus parental MCF-7 cells: 5 fold
